Common to all, as to assay type: ADME, organism-based
Series [1] is described as follows: Oral bioavailability in Sprague-Dawley rat at 10 mg/kg. As to conditions: in vivo.
For a further series, the system named is Rattus norvegicus. Put plainly: Free plasma concentration in Sprague-Dawley rat at 10 mg/kg, po after 4 hrs. As to conditions: in vivo. An outline of the steps: (§1)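 Sprague-Dawley rats given one 10 mg/kg oral dose in 1% Tween 80, 2% HPMC, 97% water. Plasma drug levels followed over time, giving Cmax, time to Cmax and AUC. Free concentration derived using the fraction unbound from rapid equilibrium dialysis.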

Series [2] in a line: Volume of distribution at steady state in Sprague-Dawley rat at 2 mg/kg, iv. As to conditions: in vivo, read-out: Vdss. An outline of the steps: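 Sprague-Dawley rats dosed intravenously at 2 mg/kg in 100% DMSO. Plasma clearance, steady-state volume of distribution and terminal half-life derived from the plasma concentration-time profile.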
The nature of series [3]: Cmax in Sprague-Dawley rat at 10 mg/kg, po after 4 hrs. Set-up: dose 10 mg/kg, route oral. The note with it: in vivo. An outline of the steps:
as §1

Series [4] in a line: AUC in Sprague-Dawley rat at 10 mg/kg, po. As to conditions: in vivo. An outline of the steps:
as §1

Usually bioavailability stands for the share of a dose that reaches the circulation, judged against a reference dose that is usually intravenous. As a reminder, the Cmax is the highest concentration seen after dosing. By AUC is commonly meant the area under the concentration-time curve, a measure of exposure. Lower therefore signals less exposure. Turning to `C[C@](O)(CO)c1ccc(-c2ncc(S(=O)(=O)c3ccc(N)nc3)s2)c(Cl)c1`, the bioavailability in series [1] amounted to 82%. Besides, the “Cp(f)” value in the series on Rattus norvegicus came to 0.43 µM. Besides, the Vd in series [2] was 0.18 L/kg. For the same compound, the Cmax in series [3] is 57.6 µM. Further, the AUC in series [4] amounted to 568 µM·h.

Source of the values: ChEMBL document CHEMBL3576811, “Small Molecule Disruptors of the Glucokinase-Glucokinase Regulatory Protein Interaction: 5. A Novel Aryl Sulfone Series, Optimization Through Conformational Analysis” (J Med Chem, 2015).
